Source: PubChem
BB579 growth dn: chemicals that inhibit yeast BB579 growth in restrictive medium (lifespan-shortening candidates); hit rate 0.51% among 140,000; S. cerevisiae BB579 growth, OD615, 48 h; inhibition, % at 10 µM;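 active = inhibition above a set limit, 3 SD over the mean compound inhibition, cut at about 44% in these data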
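Assay system – yeast BB579 (DeaD) · Dosing – single compound dose of 10 µM, 0.25% DMSO final · Detection – OD615 turbidity measurement · Buffer or medium – CSMM-D restrictive synthetic medium containing dextrose (glucose) · Benchmarks – positive control amphotericin B 10 µg/mL · Incubation – 48 h exposure, 30 °C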
RAM network inh: inhibitors of the yeast RAM network | AID 868 | hit rate 1.8% among 190,000 | S. cerevisiae dse1pr::URA3 reporter, 5-FOA growth OD615, 2 d; analog-sensitive cbk1-as2 kinase mutant strain | inhibition, % at 50 µM;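 active = inhibition above a set limit, 3 SD over mean compound inhibition, cut at about 8.4% in these data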;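 note: 0% = DMSO-only wells with no growth and 100% = 10 µM 1-NA-PP1 full growth; inhibition rescues growth on 5-FOA so higher OD means more RAM inhibition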
Yeast lifespan up: extends the lifespan of yeast. hit rate 0.68% among 130,000. inhibition of the nicotinamide effect, % at 10 µM. S. cerevisiae growth with nicotinamide, OD615; deaD strain in restrictive glucose medium;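 active = inhibition above a set limit, placed 3 SD over the median of all compounds, cut at about 26% in these data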;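 note: 0% = nicotinamide-treated wells and 100% = cells grown without nicotinamide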
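Material: Modified budding yeast, DeaD strain | Medium: Restrictive glucose medium | Probe or stimulus: 1.5 mM nicotinamide | Dosing: Single dose 10 µM compound, 0.25% DMSO | Times: 48 h at 30 °C | Technique: OD615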
Phagocytosis inh: blocks phagocytosis by macrophages; J774A.1 macrophage IgG-bead phagocytosis, imaging; inhibition, % at 5 µM; hit rate 0.07% among 110,000;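 active = inhibition above the mean of the plate negative controls plus 5 SD, cut at about 13% in these data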;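 note: phagocytic index as fraction of beads internalized from green versus red external bead signal; plate controls were DMSO negative control for no effect and cytochalasin-D positive control for full effect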
* marks the source's active call; other numbers are inactive results; [ ] = remark or other dose. Sampled rows, rich in hits. Any-hit rate of the full collection: about 2.7%.

How did Cc1ccc(C(=O)N/C(=C\c2cccc([N+](=O)[O-])c2)C(=O)OCN2C(=O)c3ccccc3C2=O)cc1 do in these assays?
BB579 growth dn: -22; RAM network inh: 2; Yeast lifespan up: -1; Phagocytosis inh: -4

Results for O=C1NCC2=C1C(c1ccc(Br)cc1)Nc1ccccc1N2 (configuration not stated) ?
BB579 growth dn: -48; RAM network inh: 0; Yeast lifespan up: 92*

Results for CCC(=O)c1ccc(Oc2ccc(C(=O)c3ccc(C)cc3)cc2[N+](=O)[O-])cc1 ?
BB579 growth dn: -27; RAM network inh: 11*; Yeast lifespan up: 2; Phagocytosis inh: -10

What do the screens show for `CCOC(=O)c1[nH]nc(C(=O)c2ccc(Br)cc2)c1O`?
BB579 growth dn: -35; RAM network inh: 2; Yeast lifespan up: 48*; Phagocytosis inh: 0

Results for Cc1ccc(CCc2nnc(SCC(=O)Nc3cc(Cl)ccc3Cl)n2-c2ccccc2)o1 ?
BB579 growth dn: -26; RAM network inh: 9.7*; Yeast lifespan up: 2; Phagocytosis inh: -9

What do the screens show for `CCOc1ccc2nc(SCC(=O)Nc3nonc3C)[nH]c2c1`?
RAM network inh: 9.1*

How did Cc1ccc(CC(=O)Nc2ccc(F)c([N+](=O)[O-])c2)cc1C do in these assays?
RAM network inh: 2

What do the screens show for `COC(=O)CSc1nc2ccc(NC(=O)c3ccccc3C(=O)N3CCOCC3)cc2s1`?
BB579 growth dn: -32; RAM network inh: 9.1*; Yeast lifespan up: -5; Phagocytosis inh: -7

Results for CCOc1ccc(NC(=O)CNC(=O)c2ccc(OC)cc2)cc1 ?
RAM network inh: 1

What do the screens show for `CCOc1ccccc1NC(=O)C1CCCCN1S(=O)(=O)c1ccc(F)cc1` (configuration not stated)?
BB579 growth dn: 2; RAM network inh: 2; Yeast lifespan up: -10; Phagocytosis inh: 5

Results for CSc1nc(N)nc(SCC(=O)CC(=O)OC(C)C)c1C#N ?
BB579 growth dn: -16; RAM network inh: 3; Yeast lifespan up: -10; Phagocytosis inh: 38*[artifact]

What do the screens show for `Cc1cc2sc(C(=O)O)c(C)c2s1`?
BB579 growth dn: 58*; RAM network inh: 1

Results for CC(N=Cc1cccc(O)c1O)c1ccccc1 (configuration not stated) ?
BB579 growth dn: 96*; RAM network inh: -1; Yeast lifespan up: -10; Phagocytosis inh: -3

What do the screens show for `Cc1ccc(NC2c3ncccc3C(=O)N2Cc2ccco2)c(C)c1` (configuration not stated)?
RAM network inh: 0

What do the screens show for `COc1cc2c(cc1OC)C1(Nc3c-2c(C)nn3-c2ccccc2)C(=O)Nc2ccccc21` (configuration not stated)?
BB579 growth dn: -60; RAM network inh: 9.3*; Yeast lifespan up: 2; Phagocytosis inh: 0

How did CN(C)c1ccc(/C=C/c2ccc3c4ccccc4ccc3[n+]2-c2ccccc2)cc1 do in these assays?
RAM network inh: 7

What do the screens show for `O=S(=O)(Nc1ccc(-c2nc3ccccc3o2)cc1)c1ccccc1`?
BB579 growth dn: 46*; RAM network inh: 5; Yeast lifespan up: -7; Phagocytosis inh: 0

How did N#Cc1c(N)n(CCOC(=O)c2cccc(Br)c2)c2nc3ccccc3nc12 do in these assays?
BB579 growth dn: -61; RAM network inh: 5; Yeast lifespan up: -17; Phagocytosis inh: -1

How did CCCCC1(CC(=O)OCC)C(=O)N(c2ccccc2)N(c2ccccc2)C1=O do in these assays?
BB579 growth dn: -4; RAM network inh: 5; Yeast lifespan up: 1; Phagocytosis inh: -18

What do the screens show for `COc1cccc(/C=C/C(=O)OCC(=O)NCCc2ccccc2)c1`?
RAM network inh: 3

What do the screens show for `COc1cccc(CC2(CO)CCCN(Cc3cc(F)ccc3-n3cccn3)C2)c1` (configuration not stated)?
RAM network inh: 1

How did C=C(C)C1CC=C(C)/C(=N/NC(=O)COc2ccc(C)cc2)C1 (configuration not stated) do in these assays?
BB579 growth dn: -33; RAM network inh: 3

How did CC(C)OCCCN1CN(S(=O)(=O)c2cccc(Cl)c2)c2nc3ccccc3nc21 do in these assays?
BB579 growth dn: -33; RAM network inh: 9.1*; Yeast lifespan up: 0

Results for Cc1nn(C)c(C)c1S(=O)(=O)N(CC(=O)N1CCc2ccccc21)c1ccc(C(C)C)cc1 ?
BB579 growth dn: -35; RAM network inh: 2; Yeast lifespan up: -12; Phagocytosis inh: 0

What do the screens show for `c1ccc(NCc2nc3ccccc3n2CCOc2ccccc2)cc1`?
BB579 growth dn: -23; RAM network inh: -1; Yeast lifespan up: 41*; Phagocytosis inh: -16

Results for CCCN1C(=O)/C(=C/c2ccncc2)SC1=S ?
BB579 growth dn: -48; RAM network inh: 1; Yeast lifespan up: 54*; Phagocytosis inh: -2

Results for COC(=O)c1ccc(N/C=C/C(=O)c2ccc(OC)c(OC)c2)cc1 ?
BB579 growth dn: -15; RAM network inh: 0; Yeast lifespan up: -2; Phagocytosis inh: 3

What do the screens show for `O=C(Nc1ccc(N2CCOCC2)cc1)c1ccc2nc(-c3ccco3)c(-c3ccco3)nc2c1`?
BB579 growth dn: -27; RAM network inh: 7; Yeast lifespan up: -19; Phagocytosis inh: -1

How did CC(=O)Nc1nc(C)c(Oc2ccccc2)c(=O)[nH]1 do in these assays?
BB579 growth dn: -40; RAM network inh: 0; Yeast lifespan up: 81*; Phagocytosis inh: -4

Results for O=C(Nc1cccc(F)c1)c1cc(S(=O)(=O)NCCC2=CCCCC2)ccc1F ?
BB579 growth dn: -42; RAM network inh: 11*; Yeast lifespan up: 2; Phagocytosis inh: -3

What do the screens show for `COC(=O)c1ccc(/C(O)=C(\C#N)c2nc3ccccc3s2)cc1`?
BB579 growth dn: -4; RAM network inh: 0; Yeast lifespan up: 31*; Phagocytosis inh: 2

How did O=[N+]([O-])c1ccc(-c2csc(N3CCc4ccccc4C3)n2)cc1 do in these assays?
BB579 growth dn: 9; RAM network inh: 8; Yeast lifespan up: -4; Phagocytosis inh: -6

How did CCCCC(=O)Nc1ccc(C(=O)NNC(=S)NC(=O)c2cccs2)cc1 do in these assays?
BB579 growth dn: -23; RAM network inh: 0; Yeast lifespan up: 36*; Phagocytosis inh: -8

Results for CCOc1ccccc1-c1nnc(SCC(=O)Nc2ccccc2)o1 ?
BB579 growth dn: -38; RAM network inh: 10*; Yeast lifespan up: -18; Phagocytosis inh: -1

Results for COc1cccc(Oc2cnc(N)nc2-c2ccc(OC)cc2O)c1 ?
BB579 growth dn: -52; RAM network inh: 10*; Yeast lifespan up: -13; Phagocytosis inh: -1

Results for O=C(CN(c1cccc(C(F)(F)F)c1)S(=O)(=O)c1ccc(Cl)c([N+](=O)[O-])c1)NCc1ccc(F)cc1 ?
BB579 growth dn: -39; RAM network inh: 8; Yeast lifespan up: 9; Phagocytosis inh: 1

How did CCOC(=O)c1cnc(-n2nc(C)cc2C)nc1NCCc1ccccc1 do in these assays?
BB579 growth dn: 52*; RAM network inh: -2; Yeast lifespan up: -15; Phagocytosis inh: 1

How did COc1ccc(CC(=O)OCC(=O)N2N=C(c3ccccc3)CC2c2ccc(OC)cc2)cc1 (configuration not stated) do in these assays?
BB579 growth dn: -15; RAM network inh: 8.9*; Yeast lifespan up: 2; Phagocytosis inh: 0

How did CCC(C)N(C(=O)COc1ccc(NC(C)=O)cc1)C1CCS(=O)(=O)C1 (configuration not stated) do in these assays?
RAM network inh: 2
